Drawing on ChEMBL document CHEMBL4513216, “Probing the Open Global Health Chemical Diversity Library for Multistage-Active Starting Points for Next-Generation Antimalarials” (ACS Infect Dis, 2020), this text covers cytotoxicity for 96 compounds.

SMILES strings stand for the structures.

A short description of this data set: Toxicity liver stage against HepG2, at 10uM. The settings on record: human, HepG2-A16-CD81EGFP cells; read-out: INHIBITION
On the set-up: test concentration 10 uM, cell line HepG2-A16-CD81EGFP. It counts as cell-based. The method, boiled down:
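Uninfected HepG2-A16-CD81EGFP cells, 3 × 10^3 per well, 1536-well, plated on prespotted compound at 10 μM final, parasite-free screening media added to match infected plates; puromycin 10 μM positive, DMSO 0.5% negative; run in parallel with 48 h PbLuc assay at 37 °C, 5% CO2; viability by CellTiter-Glo luminescence, normalized to controls.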
Consider `Cc1c(C)n2c(SCC(=O)N3CCCCC3)nnc2[nH]c1=O`, for which the cytotoxicity at 10 µM was found to be 3.33%.
Regarding `N#Cc1c(F)cccc1N1CCC(NS(=O)(=O)c2cccs2)CC1`, the cytotoxicity at 10 µM is -7.39%.
Then `COc1cc(CNCC(O)c2ccc(F)c(F)c2)cc2c1OCO2` (stereo unspecified), with -8.28%; and `COc1ccc2nnc(CCC(=O)Nc3nc4c(s3)CCC4)n2n1`, with -4.8%; and `Cc1noc([C@@H]2C[C@H](NC(=O)Nc3cccc(F)c3)CN2C)n1`, with -2.17%.
Consider `CCn1c(=O)nc(N)c2c(-c3ccc(OC)cc3)csc21`, for which the cytotoxicity at 10 µM was -32.8%.
Then `COCCn1ccc2c(C(=O)NCC3CCCO3)cccc21` (stereo unspecified), with 1.53%; and `CCCS(=O)(=O)c1ccc(N2CCC(Cc3ccccc3)CC2)nn1`, with -7.91%; and `COc1ccc(S(=O)(=O)NCCCc2ccc(N(C)C)cc2)cc1F`, with -2.59%.
Then `COc1ccccc1C(=O)N1CC2(COC(C)(C)OC2)C1`, with -6.4%; and `Cn1nnc2c1CCN(C(=O)CC1CC1)C2COCCN1CCCC1` (stereo unspecified), with 17.4%; and `Cn1cnc2c1C(COCC1CC1)CN(C(=O)c1cccs1)C2` (stereo unspecified), with 7.63%.
The same measure for `O=c1c2cnc(N3CCCC3)nc2ccn1-c1cccc(C(F)(F)F)c1`: 16.9%; for `O=C(CCc1nc2cccnc2[nH]1)NCc1cccnc1`: 7.72%.
Take `Cc1oncc1C(=O)N1CCC2(C1)CN(c1cccnc1)C(=O)CN2C` (stereo unspecified): the cytotoxicity at 10 µM is -5.26%.
As to `Cc1ccc(-c2noc(C3CCN3C(=O)c3ccn(C)n3)n2)s1` (stereo unspecified), the cytotoxicity at 10 µM worked out at 3.56%.
Then `CS(=O)(=O)N1CCCCCC1c1cc(-c2ccc(F)cc2)no1` (stereo unspecified), with 2.97%.
Turning to `CN1C[C@@H](C(=O)NC2CCCC2)[C@@]2(COc3ccc(F)cc3C2=O)C1`, the cytotoxicity at 10 µM was 2.1%.
Then `CCC(=O)N1CCCCC1c1nc(O)c2c(n1)CN(S(=O)(=O)CC)CC2` (stereo unspecified), with 1.7%.
For the compound `Cc1cnc(-c2nc(C3CCN(Cc4ccccc4O)CC3)no2)cn1`, the cytotoxicity at 10 µM was found to be 3.66%.
The same measure for `CCN1CCC(N2CCC(c3nc(C)cc(C)n3)C2)CC1` (stereo unspecified): 5.15%.
Then `CC(=O)N1CCC(c2cncc(N3CCC(O)C3)n2)CC1` (stereo unspecified), with 5.57%; and `CN(C)S(=O)(=O)N1CCCC(C)(c2ncc(C(N)=O)s2)C1` (stereo unspecified), with -2.36%; and `Cn1cc(CN2CCOC(c3cccc(-c4cccc(F)c4)n3)C2)cn1` (stereo unspecified), with -11.1%.
The same measure for `Oc1cc(-c2cccs2)nc(C2CCCN(CC3=CCCOC3)C2)n1` (stereo unspecified): -5.56%; for `Cc1cc(C)cc(NCCC(=O)NCc2cccnc2N(C)C)c1`: -0.211%.
With `Cc1nnc(CN2CCCC2c2ccc3c(c2)OCCO3)n1C` (stereo unspecified), the cytotoxicity at 10 µM was -0.379%.
The same measure for `CC(C)N1CCC(NC(=O)c2cn(-c3ccc(F)cc3)nn2)C1` (stereo unspecified): -5.05%; for `CC(C)(C)NC(=O)COc1ccc(Oc2ccccn2)cc1`: 7.32%.
The same measure for `CN(C)CCOc1ccc(CNC(=O)c2cccc3[nH]ncc23)cc1`: 7.99%; for `CC(C)c1n[nH]c(C2CN(Cc3ncc[nH]3)CCO2)n1` (stereo unspecified): 1.95%; for `Cc1noc(C)c1CN(C)C(=O)NCCOc1ccc(F)cc1F`: -0.0414%.
Then `COC(C)c1nc(CN2CCNCC2)cs1` (stereo unspecified), with 4.68%.
Regarding `COCCNC(=O)CN(C)CCn1nc2ccccn2c1=O`, the cytotoxicity at 10 µM is -156%.
As for `CC(c1nc(C(C)(C)C)no1)N1CCN(c2ccc(C#N)cn2)CC1` (stereo unspecified), the cytotoxicity at 10 µM is 3.84%.
As for `CC(C)S(=O)(=O)NCC1CCCN(C(=O)c2ccc(F)cc2)C1` (stereo unspecified), the cytotoxicity at 10 µM is 4.68%.
`COC(=O)NCCC(=O)NCC1(c2cccc(Cl)c2)CC1`: the cytotoxicity at 10 µM is -4.31%.
For the compound `COc1ccc(C)cc1CN(Cc1ncc(C)o1)C1CCN(C)C1` (stereo unspecified), the cytotoxicity at 10 µM was -0.76%.
The same measure for `CS(=O)(=O)Cc1ccc(NC(=O)c2cccnc2)cc1F`: -1.53%; for `CC(C)N(CC(N)=O)C(=O)CCC(=O)c1ccc(F)cc1F`: 0.529%.
The same measure for `Cc1csc(N2CCN(Cc3cnc4c(c3)c(C)nn4C)CC2)n1`: -0.54%.
`Cn1cc(NC(=O)Nc2ccc3c(c2)OCO3)cn1`: the cytotoxicity at 10 µM was -0.37%.
Then `O=C(NCCCc1nc(=O)[nH][nH]1)Nc1ccc(Cl)cc1`, with -54.9%; and `COCCC(=O)Nc1nccn1Cc1ccc(Br)cc1`, with -47.2%.
Then `Cc1ccc(C(=O)N(C)CCNS(C)(=O)=O)cc1Br`, with -45.8%; and `Cc1nc(C)n(CC2CCCN(CCc3ccncc3)C2)n1` (stereo unspecified), with -23%.
The same measure for `CNC(=O)[C@H]1C[C@@H]2CN(C(=O)c3cnc(C)cn3)C[C@@H]2N1C`: -108%.
Take `CCN1CCc2nc(N3CCOCC3)nc(NC(C)C)c2C1`: the cytotoxicity at 10 µM was -112%.
The same measure for `O=C(O)CCc1cn(C2CCN(c3ncccc3Cl)CC2)nn1`: -49.3%; for `Cc1[nH]c(-c2ccccc2)nc1C(=O)N1CC[C@H](CO)[C@@H](O)C1`: 76.5%; for `Cc1ccc(CN2CCCC(c3nnc(CN4CCCCC4)n3C)C2)s1` (stereo unspecified): -2.46%.
The same measure for `Cc1nsc(NC(=O)N2CCc3sccc3C2)n1`: 18.5%.
Then `Cc1oc(-c2ccoc2)nc1CN1CCCCC1CCn1cccn1` (stereo unspecified), with -3.65%; and `CCC[C@H]1CN(S(C)(=O)=O)C[C@@H]1NC(=O)c1ccc(COC)cc1`, with 1.1%; and `CCNC(=O)[C@@H]1C[C@@H](N)CN1Cc1ccc(-c2ccccc2C#N)o1`, with -50.1%.
With `CN(C)C(C(=O)N1CCC(C#N)CC1)c1ccccc1F` (stereo unspecified), the cytotoxicity at 10 µM was -3.59%.
The same measure for `CN1CCC(N(C)CCC(=O)N2CCC(OCc3ccccc3)CC2)C1` (stereo unspecified): -6.35%; for `CC(C)c1nnc(CN2CCCC3(CC2)CN(C)C(=O)O3)o1` (stereo unspecified): -1.52%; for `Cc1cc(-c2cc(C3CCOC3)c(C#N)c(N)n2)ccc1Cl` (stereo unspecified): -0.611%.
Then `CC(C)(C)c1cc(CN2CCOC(CCc3ccccc3)C2)n[nH]1` (stereo unspecified), with -5.34%; and `c1ccc2c(c1)nnn2CCCNC1CCOC2(CCOCC2)C1` (stereo unspecified), with -4.66%; and `O=S1(=O)COCCN1CCCOc1ccc(F)cc1`, with 3.57%.
The same measure for `CN(C)Cc1nnc(C2CCCN(c3ncccc3F)C2)n1C` (stereo unspecified): 7.36%; for `CC(C)=CCN1CCN(Cc2nccn2C)[C@H]2CS(=O)(=O)C[C@H]21`: -2.76%; for `COCCOC1CCN(C(C(=O)O)c2ccc(F)c(Cl)c2)CC1` (stereo unspecified): 9.84%.
For `COc1ccc(-c2n[nH]cc2CN(C)Cc2nnc(C)o2)c(F)c1`, the cytotoxicity at 10 µM is -3.01%.
The same measure for `COc1ccc([C@@H]2CN(Cc3cccnc3N)C[C@H]2NC(C)=O)cc1`: 0.0652%.
As for `CNC(=O)C(C)(C)NC(=O)c1cc(OCC2CCC2)cc(C(=O)OC)c1`, the cytotoxicity at 10 µM was -8.97%.
Then `Fc1ccc(-c2nc(CNC3CCc4ncnn4C3)co2)cc1` (stereo unspecified), with -4.2%; and `CC(C)c1nc(CN2CCCCC2Cn2cncn2)cs1` (stereo unspecified), with -5.06%.
The same measure for `Cc1ccc(C(=O)Nc2nc(C)no2)cc1`: -1.81%; for `CC(C)c1nn(C)c(N(C)C)c1CNCc1ccc(CO)c(F)c1`: -5.4%.
Then `CNC(=O)NC(=O)CCN1CCN(c2ccc(C(=O)OC)cc2)CC1C` (stereo unspecified), with -17.8%; and `Cc1ccc(C(=O)N2CCCC(n3cccn3)C2)cc1S(C)(=O)=O` (stereo unspecified), with -4.63%.
For the compound `Cn1cc(Cl)cc1C(=O)N1CCN(CCc2cccs2)CC1`, the cytotoxicity at 10 µM was -11.8%.
With `O=C(CCc1cccc(F)c1F)N1CCCC(n2cncn2)C1` (stereo unspecified), the cytotoxicity at 10 µM was -20.2%.
The same measure for `Cc1ccccc1C(=O)NCc1ccnc(N(C)C)c1`: -8.84%; for `COc1cc(CNCC2CNc3ccnn3C2)ccn1` (stereo unspecified): -0.65%.
The same measure for `CN(CC(=O)N1CCCC1c1noc(C2CC2)n1)Cc1ccccc1` (stereo unspecified): -5.09%; for `CN(Cc1coc(-c2ccccc2)n1)C1CCCN(c2cccnn2)C1` (stereo unspecified): -14%.
For `CCc1cnc(CNc2ccc(C(=O)N3CCCC(C)C3)cc2C)o1` (stereo unspecified), the cytotoxicity at 10 µM is -3.58%.
The same measure for `Cc1noc(CN2CCN(Cc3cccs3)CC2)n1`: -6.23%; for `COc1cc(CN(C(=O)Nc2cccnc2OC)C2CC2)ccc1O`: -2.14%.
The same measure for `COCc1nc(C(=O)N2CCCCC2Cn2cccn2)cs1` (stereo unspecified): -19.1%.
In the case of `Cc1[nH]ncc1C(=O)N1CCCC(c2cc(C(F)(F)F)[nH]n2)C1` (stereo unspecified), the cytotoxicity at 10 µM is -7.2%.
The same measure for `Cn1cnc(S(=O)(=O)NCCCN2CCCCCC2)c1Cl`: -9.53%; for `CN1CCOC(CNC(=O)Cc2ccccc2F)C1` (stereo unspecified): -3.87%; for `CS(=O)(=O)c1ccc(NC(=O)NCc2ccc3c(c2)CCC3)cn1`: -4.92%.
Then `CC(C)(C)c1n[nH]c(C2CN(C(=O)CCc3cscn3)CCO2)n1` (stereo unspecified), with -17.3%; and `CC1CCCCN1C(=O)CN1CCN(c2ccc3nncn3n2)CC1` (stereo unspecified), with 1.48%.
Then `CCN(CC)C(=O)CN1CCc2nc(C3CCNCC3)nc(NC)c2C1`, with -5.46%; and `CN(C)S(=O)(=O)N1C[C@@H]2CN(Cc3ccoc3)CCO[C@@H]2C1`, with 12.2%; and `COc1ccc(-c2cc(C3CCNCC3)ccn2)cc1`, with 0.288%.
Consider `Cc1ccc(CN2CC[C@H]3OCC[C@@H](C(=O)NC4CC4)[C@@H]3C2)o1`, for which the cytotoxicity at 10 µM amounted to 5.81%.
The same measure for `CNC(=O)[C@@]12CCO[C@@H]1CCN(S(=O)(=O)c1cccnc1)C2`: -3.3%.
The same measure for `Cc1cccc(CN2C[C@@H]3CN(C(=O)c4ccsc4)C[C@@H]3C2=O)n1`: 5.86%.
